According to ChEMBL document CHEMBL1157229, “Phaeofurans and sorbicillin analogues from a fungicolous Phaeoacremonium species (NRRL 32148)” (2006):
Calls of active or inactive are those of the source. The rule behind the calls is not given here.

What was measured:
Aspergillus flavus = test: Antifungal activity against Aspergillus flavus NRRL 6541 at 200 ug/disk after 48 hrs by standard disk diffusion assay; format: functional; conditions: for zone of inhibition at 200 µg/disc: NRRL 6541, 48 h, read-out: IZ
Method in brief: (§1)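 Compounds applied at 200 µg per disk. Read-out was the zone diameter (mm) around the disk at 48 h. Zones were scored as clear, partial clearing, or reduced sporulation of the fungus.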

Escherichia coli = test: […] activity against Escherichia coli ATCC 25922 at 200 ug/disk after 48 hrs by standard disk diffusion assay; format: functional, organism-based
Fusarium verticillioides = test: Antifungal activity against Fusarium verticillioides NRRL 25457 at 200 ug/disk after 48 hrs by standard disk diffusion assay; format: functional, organism-based; method in brief: as §1
Candida albicans = test: Antifungal activity against Candida albicans ATCC 14053 at 200 ug/disk after 48 hrs by standard disk diffusion assay; format: functional, organism-based
Staphylococcus aureus = test: […] activity against Staphylococcus aureus ATCC 29213 at 200 ug/disk after 48 hrs by standard disk diffusion assay; format: functional, organism-based

| SMILES | zone of inhibition at 200 µg/disc (Aspergillus flavus) [mm] | Activity (Escherichia coli) | Activity (Aspergillus flavus) | Activity (Fusarium verticillioides) | Activity (Candida albicans) | Activity (Staphylococcus aureus) |
| --- | --- | --- | --- | --- | --- | --- |
| C/C=C/CCC(=O)c1cc(CO)c(OC)cc1O | 18 |  |  |  |  |  |
| CCCC(O)[C@H]1OCC2=C1[C@@H](O)[C@H]1O[C@H]1[C@@H]2O (stereo partly drawn) |  | inactive | inactive | inactive | inactive | inactive |
| C/C=C/C=C/C(=O)c1cc(C=O)c(OC)cc1O | 40 |  |  |  |  |  |
| O[C@@H]1c2cocc2[C@@H](O)[C@H]2O[C@H]21 |  | inactive | inactive | inactive | inactive | inactive |
| C/C=C/C=C/C(=O)c1cc(C)c(OC)cc1O |  |  | inactive |  |  |  |
